Assay outcomes: PubChem, The Scripps Research Institute Molecular Screening Center
Shown are actives, neighbours in structure and some others; about 2% of the full set was active somewhere.
ASAP1 inh = blocks human ASAP1-stimulated Arf1 GTP hydrolysis. Q9ULH1. GDP FP detection. inhibition, % at 16.5 µM. 360,000 compounds, 0.19% hits; in the data active = inhibition above about 25%;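 also: 0% = vehicle with enzyme and substrate and 100% = no enzyme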
TCR-CD3 inh = inhibitors of human TCR-CD3 interaction; 360,000 compounds, 0.37% hits; inhibition, % at 9.4 µM; AID 651800; TAMRA-labeled TCR probe fluorescence, biochemical; in the data active = inhibition above about 19%;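 also: recombinant mutant TCR 2C K166C tagged with TAMRA read by polarization; 0% = receptor in buffer alone and 100% = receptor with positive control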
ARFGAP1 inh = inhibitors of rat ARFGAP1. Q62848. Arfgap1-stimulated ARF1 GTP hydrolysis, GDP FP detection. inhibition, % at 16.5 µM. 360,000 compounds, 0.26% hits. AID 651572;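 active = inhibition above a per-plate limit, mean inhibition of low control wells plus 3 SD, cut at about 25% in these data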;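 also: 0% = DMSO wells with enzyme and 100% = wells lacking Arfgap1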
Target sequence (Q62848 1-136 limits assumed): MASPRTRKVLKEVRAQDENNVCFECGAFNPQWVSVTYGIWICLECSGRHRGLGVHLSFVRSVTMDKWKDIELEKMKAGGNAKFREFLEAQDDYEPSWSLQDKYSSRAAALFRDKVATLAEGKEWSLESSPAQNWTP
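System: truncated rat Arfgap1 GAP domain / Medium: HEPES-based buffer, pH 7.5 / Also added: N-terminally truncated human ARF1-GTP substrate / Incubation: enzyme reaction 120 min at 25 °C after 20 min preincubation / Measured by: FP of antibody-bound GDP Alexa 633 tracer, ex 620/em 688 nm / Replicates: singlicate, each compound tested once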
MBD2 DNA inh = MBD2-methylated oligo binding inhibition. Q9UBB5. TR-FRET, MBD2 binding to methylated oligonucleotide. inhibition, % at 4.4 µM. 370,000 compounds, 0.31% hits. AID 686964; in the data active = inhibition above about 13%
Target sequence (Q9UBB5 whole entry, looked up): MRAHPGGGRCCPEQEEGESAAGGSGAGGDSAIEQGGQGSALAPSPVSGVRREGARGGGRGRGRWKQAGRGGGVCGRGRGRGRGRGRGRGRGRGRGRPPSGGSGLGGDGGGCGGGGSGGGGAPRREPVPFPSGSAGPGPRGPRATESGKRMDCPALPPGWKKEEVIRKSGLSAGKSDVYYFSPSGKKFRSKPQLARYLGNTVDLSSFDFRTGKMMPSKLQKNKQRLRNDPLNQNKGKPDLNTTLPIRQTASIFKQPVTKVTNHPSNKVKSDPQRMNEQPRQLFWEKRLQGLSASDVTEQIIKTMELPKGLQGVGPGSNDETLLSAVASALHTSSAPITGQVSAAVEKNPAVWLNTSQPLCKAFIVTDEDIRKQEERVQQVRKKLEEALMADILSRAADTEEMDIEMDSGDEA
UHRF1 MBD2 ctr = blocks human UHRF1 binding to methylated DNA; Q96T88; UHRF1 binding to methylated oligo, TR-FRET; inhibition, % at 4.4 µM; 370,000 compounds, 0.75% hits; AID 687016;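 also: UHRF1 SRA domain binding a hemimethylated CpG hairpin DNA probe; 0% = median of test compound wells and 100% = reference inhibitor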
LEDGF integ inh = blocks HIV-1 LEDGF/p75-dependent DNA integration. 370,000 compounds, 0.64% hits. inhibition, % at 3.7 µM. AID 743269. TR-FRET IN-LEDGF/p75 DNA integration, Eu/Cy5;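 active = inhibition above the screen-wide mean plus 3 SD, cut at about 13% in these data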;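 also: signal is the Cy5 over europium emission ratio at 671 and 618 nm; 0% = plate median of compound wells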
UHRF1 ctr MBD2 = counter-screen for MBD2 inhibitors: human UHRF1 methylated DNA binding inhibitors; 1,000 compounds, 25% hits; AID 720530; inhibition, % at 4.4 µM; UHRF1 binding to methylated oligonucleotide, TR-FRET; shares compounds with MBD2 DNA inh;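 also: UHRF1 SRA domain binding a labeled hemimethylated CpG hairpin DNA; 0% = vehicle only and 100% = reference inhibitor with vehicle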
MBD2 DBD conf = confirmation of human MBD2-DBD methylated oligonucleotide binding inhibitors; shares compounds with MBD2 DNA inh; TR-FRET MBD2-DBD binding to methylated oligonucleotide; inhibition, % at 4.4 µM; 1,000 compounds, 26% hits; in the data active = inhibition above about 14%
IN multimer act = HIV-1 integrase multimerization activation, counter-screen; activation, % at 7.7 µM; shares compounds with LEDGF integ inh; AID 1053131; 2,000 compounds, 17% hits; TR-FRET HIV-1 integrase multimerization, biochemical; in the data active = activation above about 8.9%
TR-FRET interf = TR-FRET optical interference, LEDGF/p75 integration counter-screen. shares compounds with LEDGF integ inh. TR-FRET optical interference counterscreen, HIV-1 IN multimerization. inhibition, % at 7.7 µM. 2,000 tested, under 10 active;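 active = inhibition above the mean over all tested compounds plus 3 SD, which no compound reached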;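 also: 0% = integrase with antibodies and DMSO and 100% = antibodies without integrase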
LEDGF integ conf = confirmation of HIV-1 LEDGF/p75-dependent integration inhibitors; shares compounds with LEDGF integ inh; TR-FRET LEDGF/p75-dependent HIV-1 integration, biochemical; inhibition, % at 3.7 µM; 2,000 compounds, 36% hits; AID 1053136; in the data active = inhibition above about 14%
* = called active by the depositor; . = no result shown. Rule as the data show it, unless noted: active = inhibition above about 21%; inactive = the rest.

SMILES	ASAP1 inh	TCR-CD3 inh	ARFGAP1 inh	MBD2 DNA inh	UHRF1 MBD2 ctr	LEDGF integ inh	UHRF1 ctr MBD2	MBD2 DBD conf	IN multimer act	TR-FRET interf	LEDGF integ conf
O=C1CC(=O)N(Cc2ccco2)C(=O)N1	6	8	-8	64*	93*	89*	100*	74*	18*	-90	87*
CCOC(=O)C1Nc2ccc(C(=O)O)cc2C2C=CCC12 (stereo not given)	-6	8	-3	27*	72*	67*	48*	11	45*	-162	60*
CCn1c(C)nc2cc(C(=O)N/N=C/c3ccc(O)c(O)c3O)ccc21	3	66*	10	16*	19	73*	3	2	52*	-264	70*
O=C(O)c1ccc(-n2cccc2/C=C2/SC(=O)N(CC(=O)N3CCCC3)C2=O)cc1	-21	11	-6	44*	76*	36*	85*	49*	16*	-80	36*
CCCc1cc(CN2CCOCC2)c(O)c(CN2CCOCC2)c1O	0	-2	9	-5	-5	-6	.	.	.	.	.
CCN1CCN(c2ccc(S(=O)(=O)N3CCOCC3)cc2NC(=O)c2cccc([N+](=O)[O-])c2)CC1	5	2	0	0	2	-1	.	.	.	.	.
C[C@@H]1CN([C@@H](C)CO)C(=O)c2cc(C#Cc3ccccc3)cnc2O[C@H]1CN(C)C(=O)c1ccccc1F	-6	-4	0	0	11	-3	.	.	.	.	.
C[n+]1c(/C=C/c2ccc3c(c2)OCO3)ccc2ccccc21	7	0	-13	5	0	-2	.	.	.	.	.
CCCc1cnc(Nc2nc(C(N)Cc3ccc(OC)cc3)cs2)nc1 (stereo not given)	8	2	9	6	0	13*	.	.	-1	4	-8
O=C(/C=C/c1ccco1)NC(=S)Nc1cccc(C(=O)O)c1	-8	5	-5	17*	70*	44*	56*	18*	9	-43	16*
O=C(c1ccccc1)C1CCN(C(=O)C2CCC(=O)N(Cc3ccccc3F)C2)CC1 (stereo not given)	-10	1	8	-5	1	2	.	.	.	.	.
CCOc1ccc(N2CC(C(=O)Nc3nnc(Cc4ccc(OC)cc4)s3)CC2=O)cc1 (stereo not given)	5	9	1	33*	65*	15*	7	4	2	-9	3
COc1ccc(Cl)cc1Nc1nc(NCCO)nc(N2CCCC2)n1	-1	7	5	17*	72*	24*	1	10	2	-7	-1
O=C1NC(c2ccccc2)=N/C1=C/c1ccco1	0	4	4	-2	3	11	.	.	.	.	.
COc1cccc(C(c2c(C)[nH]n(-c3ccccc3)c2=O)c2c(C)[nH]n(-c3ccccc3)c2=O)c1O	-5	-10	6	21*	21*	23*	-4	0	5	-27	7
Cc1ccc(C(=O)NCC(=O)OCc2nc3sc(C)c(C)c3c(=O)[nH]2)cc1	.	.	.	-2	2	-2	.	.	.	.	.
Cc1cc2c(c(=O)o1)[C@@]1(C(=O)Nc3ccccc31)C1=C(CCCC1=O)O2	-1	5	-2	0	2	-1	.	.	.	.	.
C=C(C)C(=O)Nc1cccc(C2=NOC3(C2)C[C@@H](C(N)=O)N(C(=O)/C(C)=C/C)C3)c1 (stereo not given in full)	2	1	10	38*	89*	39*	91*	69*	57*	-285	52*
COc1cc(/C=C2\CCc3c2nc2ccccc2c3C(=O)O)cc(OC)c1OC	1	16	-12	26*	48*	26*	34*	14*	7	-37	34*
Cc1ccc(NC(=O)CSCc2ccco2)cc1	-2	-3	6	0	-1	-3	.	.	.	.	.
Cc1cc(C)n2c(Nc3ccc4c(c3)OCCO4)c(-c3ccc(C)o3)nc2n1	-8	9	-8	16*	26*	24*	2	2	2	-8	4
COC(=O)c1ccc(Cn2ccc3ccc(-c4ccc5ccn(Cc6ccc(OC)cc6)c5c4)cc32)cc1	.	.	.	-2	-4	4	.	.	.	.	.
CCc1cc(=O)oc2cc(C)c(CN3CCCC3)c(O)c12	-22	8	-17	15*	32*	35*	16	11	6	-30	40*
C=CCNCc1ccc(OC)cc1OC	.	.	.	4	0	-5	.	.	.	.	.
c1coc(-c2nnc3sc(Cc4cccs4)nn23)c1	4	8	2	19*	71*	38*	8	9	6	-28	18*
Cc1[nH]n(-c2ccccc2)c(=O)c1C(c1ccc(O)c([N+](=O)[O-])c1)c1c(C)[nH]n(-c2ccccc2)c1=O	-2	-4	18	15*	15	38*	2	-4	4	-19	-4
C[C@H](NS(=O)(=O)c1ccc(F)cc1)C(=O)OCC(=O)c1c(N)n(C)c(=O)n(C)c1=O	3	2	6	1	0	0	.	.	.	.	.
CC1=C(C(=O)N(C)C)CC(CC(=O)NC2CC2)C(=O)N1CCC1=CCCCC1 (stereo not given)	11	5	-9	4	0	4	.	.	.	.	.
O=c1c2cc(O)c(O)cc2oc2cc(O)c(C3OC(CO)C(O)C(O)C3O)c(O)c12 (stereo not given)	-6	14	5	43*	60*	82*	45*	40*	70*	-351	86*
CCCNC(=O)N(C)C[C@@H]1Oc2cc(C#C[C@H](C)O)ccc2S(=O)(=O)N([C@H](C)CO)C[C@H]1C	-8	-1	2	1	2	2	.	.	.	.	.
